Assay results: ChEMBL document CHEMBL4406847, “Tryptoline-based benzothiazoles re-sensitize MRSA to β-lactam antibiotics” (Bioorg Med Chem, 2019)
Converted amounts (≈) assume the structure as drawn. The source made the active and inactive calls. No cut-off for these calls is given here.

What was measured:
[1] = system: Staphylococcus aureus; test: Potentiation of cefazolin induced antibacterial activity against methicillin resistant Staphylococcus aureus ATCC BAA-44 assessed as minimum resensitizing concentration after 18 hrs by broth microdilution method; type: functional; details: ATCC BAA-44, 18 h, read-out: MEC
Summary of the method: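 Compound titrated in the presence of cefazolin at its CLSI breakpoint (8 μg/mL); MRC is the compound concentration at which no overnight growth occurs, in μg/mL; confirmed in triplicate.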

[2] = system: Staphylococcus aureus; test: Ratio of MIC for antibacterial activity against methicillin resistant Staphylococcus aureus ATCC BAA-44 to MEC for potentiation of cefazolin induced antibacterial activity against methicillin resistant Staphylococcus aureus ATCC BAA-44; type: functional
Summary of the method: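 Compound MIC alone (CLSI broth microdilution) divided by its MRC with cefazolin at the 8 μg/mL breakpoint, both against MRSA BAA-44; each confirmed in triplicate.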

[3] = system: Staphylococcus aureus; test: Antibacterial activity against methicillin resistant Staphylococcus aureus ATCC BAA-44 after 18 hrs by broth microdilution method; type: functional; details: ATCC BAA-44, 18 h
Summary of the method: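 Compound alone, MIC by standard CLSI broth microdilution; lowest concentration with no growth, reported in μg/mL; confirmed in triplicate.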

[4] = system: HeLa; test: Cytotoxicity against human HeLa cells assessed as cell growth inhibition measured after 24 hrs by Celltiter Glo luminescent assay; type: cell-based; details: hela, 24 h
[5] = system: Staphylococcus aureus; test: Antibacterial activity against methicillin resistant Staphylococcus aureus ATCC BAA-44 at 128 to 256 ug/ml after 18 hrs by broth microdilution method; type: functional, organism-based

Row | SMILES | minimal effective concentration [1] | Ratio [2] | MIC [3] | GI50 [4] | Activity [5]
1 | CN(C)C(=O)C1CN(c2nc3ccc(Cl)cc3s2)Cc2[nH]c3ccc(Cl)cc3c21 (racemic) | > 32 µg/mL | 0 |  |  | 
2 | FC(F)(F)c1cc(Br)cc2sc(N3CCc4c([nH]c5ccc(Cl)cc45)C3)nc12 | 0.5 µg/mL |  | 4 mg/L (≈ 8.22 µM) | 5.9 mg/L (≈ 12.1 µM) | 
3 | NCCOc1cc(Cl)c2nc(N3CCc4c([nH]c5ccc(Cl)cc45)C3)sc2c1 | 4 µg/mL |  | 8 mg/L (≈ 18.5 µM) |  | 
4 | N=CNCC1CN(c2nc3ccc(Cl)cc3s2)Cc2[nH]c3ccc(Cl)cc3c21 (racemic) | 2 µg/mL |  | 4 mg/L (≈ 9.29 µM) | 3.8 mg/L (≈ 8.83 µM) | 
5 | COC(=O)C1CN(c2nc3ccc(Cl)cc3s2)Cc2[nH]c3ccc(Cl)cc3c21 (racemic) | 1 µg/mL | 32 | > 32 mg/L | 6.6 mg/L (≈ 15.3 µM) | 
6 | Clc1ccc2[nH]c3c(c2c1)CCN(c1nc2ncccc2s1)C3 | > 64 µg/mL |  |  |  | 
7 | CCn1c2c(c3cc(Cl)ccc31)CCN(c1nc3ccc(Cl)cc3s1)C2 | > 64 µg/mL |  |  |  | 
8 | S=C(Nc1ccc(Cl)cc1)N1CCc2c([nH]c3ccc(Cl)cc23)C1 | 2 µg/mL | 2 | 4 mg/L (≈ 10.6 µM) |  | 
9 | NCCNCC1CN(c2nc3ccc(Cl)cc3s2)Cc2[nH]c3ccc(Cl)cc3c21 (racemic) | 2 µg/mL |  |  | 2.4 mg/L (≈ 5.38 µM) | 
10 | Clc1ccc2sc(N3CCc4c([nH]c5ccc(Cl)cc45)C3)nc2c1 | > 64 µg/mL | 0 |  |  | 
11 | COc1ccc2[nH]c3c(c2c1)CCN(c1nc2ccc(Cl)cc2s1)C3 | > 64 µg/mL |  |  |  | 
12 | FC(F)(F)c1ccc2nc(N3CCc4c([nH]c5ccc(Cl)cc45)C3)sc2c1 | 0.5 µg/mL |  | > 64 mg/L | 4.6 mg/L (≈ 11.3 µM) | 
13 | Clc1ccc2[nH]c3c(c2c1)CCN(c1nc2ccc(Br)cc2s1)C3 | 2 µg/mL |  | > 64 mg/L | 5.1 mg/L (≈ 12.2 µM) | 
14 | OCC1CN(c2nc3ccc(Cl)cc3s2)Cc2[nH]c3ccc(Cl)cc3c21 (racemic) | 2 µg/mL |  |  | 10.8 mg/L (≈ 26.7 µM) | 
15 | Fc1ccc2[nH]c3c(c2c1)CCN(c1nc2ccc(Cl)cc2s1)C3 | > 64 µg/mL |  |  |  | 
16 | FC(F)(F)c1cccc2sc(N3CCc4c([nH]c5ccc(Cl)cc45)C3)nc12 | 1 µg/mL | 32 | > 32 mg/L | 8 mg/L (≈ 19.6 µM) | 
17 | CN(C)CC1CN(c2nc3ccc(Cl)cc3s2)Cc2[nH]c3ccc(Cl)cc3c21 (racemic) | 1 µg/mL |  | 2 mg/L (≈ 4.64 µM) | 5.2 mg/L (≈ 12.1 µM) | 
18 | Cc1ccc2nc(N3CCc4c([nH]c5ccc(Cl)cc45)C3)sc2c1 | > 64 µg/mL | 0 |  |  | 
19 | Cc1nnc(SCC2=C(C(=O)O)N3C(=O)[C@@H](NC(=O)Cn4cnnn4)[C@H]3SC2)s1 |  |  |  |  | Active
20 | FC(F)(F)Oc1ccc2nc(N3CCc4c([nH]c5ccc(Cl)cc45)C3)sc2c1 | 1 µg/mL | 0 |  | 7.3 mg/L (≈ 17.2 µM) | 
21 | Nc1ccc2nc(N3CCc4c([nH]c5ccc(Cl)cc45)C3)sc2c1 | > 64 µg/mL |  |  |  | 
22 | Cn1c(N2CCc3c([nH]c4ccc(Cl)cc34)C2)nc2ccccc21 | > 64 µg/mL |  |  |  | 
23 | Clc1ccc2[nH]c3c(c2c1)CCN(c1nc2c(Cl)cccc2s1)C3 | 2 µg/mL | 32 | > 64 mg/L | 27.7 mg/L (≈ 74 µM) | 
24 | Clc1ccc2[nH]c3c(c2c1)CCN(c1nc2c(Cl)cc(Br)cc2s1)C3 | 8 µg/mL |  | > 32 mg/L | 22 mg/L (≈ 48.5 µM) | 
25 | Clc1ccc2nc(N3CCc4c([nH]c5ccc(Cl)cc45)C3)oc2c1 | > 64 µg/mL | 0 |  |  | 
26 | O=C(O)C1CN(c2nc3ccc(Cl)cc3s2)Cc2[nH]c3ccc(Cl)cc3c21 (racemic) | 16 µg/mL | 0 | 32 mg/L (≈ 76.5 µM) | 65 mg/L (≈ 155 µM) | 
27 | Clc1cc(Cl)c2nc(N3CCc4c([nH]c5ccc(Cl)cc45)C3)sc2c1 | 1 µg/mL |  | 2 mg/L (≈ 4.89 µM) | 16.1 mg/L (≈ 39.4 µM) | 
28 | Clc1ccc2nc(N3CCc4c([nH]c5ccc(Cl)cc45)C3)sc2c1 | 2 µg/mL | 32 | > 64 mg/L | 13.2 mg/L (≈ 35.3 µM) | 

Row | SMILES | minimal effective concentration [1] | Ratio [2] | MIC [3] | GI50 [4] | Activity [5]
29 | Clc1ccc2nc(N3CCc4c([nH]c5c(Cl)cccc45)C3)sc2c1 | 16 µg/mL |  | > 16 mg/L |  | 
30 | Cn1c(N2CCc3c([nH]c4ccc(Cl)cc34)C2)nc2ccc(Cl)cc21 | > 64 µg/mL |  |  |  | 
31 | NCC1CN(c2nc3ccc(Cl)cc3s2)Cc2[nH]c3ccc(Cl)cc3c21 (racemic) | 1 µg/mL |  |  | 1.5 mg/L (≈ 3.72 µM) | 
32 | Clc1ccc2c3c([nH]c2c1)CN(c1nc2ccc(Cl)cc2s1)CC3 | > 64 µg/mL |  |  |  | 
33 | Clc1ccc2[nH]c3c(c2c1)CCN(c1nc2ccccc2s1)C3 | > 64 µg/mL | 0 |  |  | 
34 | COc1cc(Cl)c2nc(N3CCc4c([nH]c5ccc(Cl)cc45)C3)sc2c1 | > 32 µg/mL |  |  |  | 
35 | Clc1ccc2nc(N3CCc4c([nH]c5ccc(Br)cc45)C3)sc2c1 | 1 µg/mL |  | 4 mg/L (≈ 9.55 µM) |  | 
36 | Clc1ccc2nc(N3CCc4c([nH]c5cccc(Cl)c45)C3)sc2c1 | 16 µg/mL |  | > 16 mg/L |  | 
37 | FC(F)(F)Oc1ccc(NC(=S)N2CCc3c([nH]c4ccc(Cl)cc34)C2)cc1 | 1 µg/mL | 2 |  |  | 
38 | COCOCC1CN(c2nc3ccc(Cl)cc3s2)Cc2[nH]c3ccc(Cl)cc3c21 (racemic) | 2 µg/mL |  |  | 7 mg/L (≈ 15.6 µM) | 
39 | Cl.NCCNc1cc(C(F)(F)F)c2nc(N3CCc4c([nH]c5ccc(Cl)cc45)C3)sc2c1 | 1 µg/mL |  |  | 7.4 mg/L | 
40 | Cn1c(N2CCc3c([nH]c4ccc(Cl)cc34)C2)nc2ccc(C(F)(F)F)cc21 | > 64 µg/mL |  |  |  | 
41 | Cl.NCC(=O)Nc1cc(Cl)c2nc(N3CCc4c([nH]c5ccc(Cl)cc45)C3)sc2c1 | 2 µg/mL |  |  | 14.8 mg/L | 
42 | CNc1cc(C(F)(F)F)c2nc(N3CCc4c([nH]c5ccc(Cl)cc45)C3)sc2c1 | 2 µg/mL |  | > 32 mg/L | 15.4 mg/L (≈ 35.2 µM) | 
43 | Clc1ccc2[nH]c3c(c2c1)CCN(c1nc2ccccc2o1)C3 | > 64 µg/mL | 0 |  |  | 
44 | CCOC(=O)C1c2[nH]c3ccc(Cl)cc3c2CCN1c1nc2ccc(Cl)cc2s1 (stereo unspecified) | > 64 µg/mL |  |  |  | 
45 | Oc1cc(Cl)c2nc(N3CCc4c([nH]c5ccc(Cl)cc45)C3)sc2c1 | 8 µg/mL |  | > 32 mg/L | 5.5 mg/L (≈ 14.1 µM) | 
46 | FC(F)(F)c1ccc2nc(N3CCc4c([nH]c5ccc(Cl)cc45)C3)oc2c1 | > 64 µg/mL | 0 |  |  | 
47 | CCOC(=O)c1ccc2nc(N3CCc4c([nH]c5ccc(Cl)cc45)C3)sc2c1 | > 64 µg/mL |  |  |  | 
48 | Cl.NCCSCC1CN(c2nc3ccc(Cl)cc3s2)Cc2[nH]c3ccc(Cl)cc3c21 (racemic) | 1 µg/mL |  |  | 3.8 mg/L | 
49 | Clc1ccc2[nH]c3c(c2c1)CCN(c1nc2cccc(Cl)c2s1)C3 | 1 µg/mL |  | 4 mg/L (≈ 10.7 µM) | 6.7 mg/L (≈ 17.9 µM) | 
50 | Cl.Nc1cc(C(F)(F)F)c2nc(N3CCc4c([nH]c5ccc(Cl)cc45)C3)sc2c1 | 2 µg/mL |  | 16 mg/L | 32 mg/L | 
51 | C[N+](C)(C)CC1CN(c2nc3ccc(Cl)cc3s2)Cc2[nH]c3ccc(Cl)cc3c21.[I-] (racemic) | 4 µg/mL |  | 8 mg/L | 18 mg/L | 
52 | FC(F)(F)c1cnc2nc(N3CCc4c([nH]c5ccc(Cl)cc45)C3)sc2c1 | > 64 µg/mL |  |  |  | 
53 | CO/N=C(\C(=O)N[C@@H]1C(=O)N2C(C(=O)O)=C(COC(N)=O)CS[C@H]12)c1ccco1 |  |  |  |  | Active
54 | FC(F)(F)c1ccc(NC(=S)N2CCc3c([nH]c4ccc(Cl)cc34)C2)cc1 | 1 µg/mL | 2 | 2 mg/L (≈ 4.88 µM) |  | 
55 | Clc1ccc2[nH]c3c(c2c1)CCN(c1nc2c(Cl)c(Cl)c(Cl)cc2s1)C3 | 1 µg/mL |  | 2 mg/L (≈ 4.51 µM) | 11.7 mg/L (≈ 26.4 µM) | 
